Paper PMC10975593 (ACS Omega, 2024)
Where two headings read alike, the source gives them in different places.

Legend:
SF-268 = experiment: NCI 60-cell line screen; type: cell-based, human; conditions: for GI50 / IC50 / CC50: Homo sapiens; for GI50 / IC50: SF-268; for CC50: SF-268, read-out: LC50; for TGI: SF-268, CNS cancer
Method in brief: (§1)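 Test compounds were submitted to the National Cancer Institute and run under NCI's standard 60-cell-line protocols. Read-outs were taken from percent-growth versus log-concentration curves.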

SK-MEL-5 = experiment: NCI 60-cell line screen; type: cell-based, human; conditions: for GI50 / IC50 / CC50: Homo sapiens; for GI50 / IC50: SK-MEL-5; for CC50: SK-MEL-5, read-out: LC50; for TGI: SK-MEL-5, melanoma
Method in brief: as §1

MDA-MB-468 = experiment: NCI 60-cell line screen; type: cell-based, human; conditions: for GI50 / IC50 / CC50: Homo sapiens; for GI50 / IC50: MDA-MB-468; for CC50: MDA-MB-468, read-out: LC50; for TGI: MDA-MB-468, breast cancer
786-0 = experiment: NCI 60-cell line screen; type: cell-based, human; conditions: for TGI: 786-0, renal cancer; for GI50 / IC50 / CC50: Homo sapiens; for GI50 / IC50: 786-0; for CC50: 786-0, read-out: LC50
DU-145 = experiment: NCI 60-cell line screen; type: cell-based, human; conditions: for TGI: DU-145, prostate cancer; for GI50 / IC50 / CC50: Homo sapiens; for GI50 / IC50: DU-145; for CC50: DU-145, read-out: LC50
HL-60(TB) = experiment: cells; conditions: Homo sapiens; for GI50 / IC50: HL-60; for CC50: HL-60, read-out: LC50
NCI-H522 = experiment: NCI 60-cell line screen; type: cell-based, human; conditions: for GI50 / IC50 / CC50: Homo sapiens; for GI50 / IC50: NCI-H522; for CC50: NCI-H522, read-out: LC50; for TGI: NCI-H522, non-small cell lung cancer
T-47D = experiment: NCI 60-cell line screen; type: cell-based, human; conditions: for GI50 / IC50 / CC50: Homo sapiens, T47D; for CC50: read-out: LC50; for TGI: T-47D, breast cancer
Method in brief: as §1

HS 578T = experiment: NCI 60-cell line screen; type: cell-based, human; conditions: for TGI: HS 578T, breast cancer; for GI50 / IC50 / CC50: Homo sapiens, Hs-578T; for CC50: read-out: LC50
U251 = experiment: NCI 60-cell line screen; type: cell-based, human; conditions: for GI50 / IC50 / CC50: Homo sapiens; for GI50 / IC50: U-251; for CC50: U-251, read-out: LC50; for TGI: U251, CNS cancer
Method in brief: as §1

SK-MEL-2 = experiment: NCI 60-cell line screen; type: cell-based, human; conditions: for GI50 / IC50 / CC50: Homo sapiens; for GI50 / IC50: SK-MEL-2; for CC50: SK-MEL-2, read-out: LC50; for TGI: SK-MEL-2, melanoma
Method in brief: as §1

MCF-7 = experiment: NCI 60-cell line screen; type: cell-based, human; conditions: for GI50 / IC50 / CC50: Homo sapiens; for GI50 / IC50: MCF7; for CC50: MCF7, read-out: LC50; for TGI: MCF-7, breast cancer
Escherichia coli = experiment: Disc diffusion antimicrobial test; type: cell-based; conditions: Escherichia coli, 24 h, read-out: zone of inhibition (diameter of inhibition)
Method in brief: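 Disc diffusion on nutrient agar, test compound at 100 μg/mL with DMSO as solvent. Plates incubated at 37 °C for 24 h after inoculation, then zone of inhibition measured and compared with standards. Controls were DMSO, amoxicillin, ciprofloxacin and tetracycline.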

IGROV1 = experiment: NCI 60-cell line screen; type: cell-based, human; conditions: for GI50 / IC50 / CC50: Homo sapiens; for GI50 / IC50: IGROV-1; for CC50: IGROV-1, read-out: LC50; for TGI: IGROV1, ovarian cancer
CDK1/cyclin B = CDK1/cyclin B (Homo sapiens, UniProt P06493); experiment: Kinase selectivity for OMS14; type: biochemical
Chain of CDK1/cyclin B (P06493 whole entry): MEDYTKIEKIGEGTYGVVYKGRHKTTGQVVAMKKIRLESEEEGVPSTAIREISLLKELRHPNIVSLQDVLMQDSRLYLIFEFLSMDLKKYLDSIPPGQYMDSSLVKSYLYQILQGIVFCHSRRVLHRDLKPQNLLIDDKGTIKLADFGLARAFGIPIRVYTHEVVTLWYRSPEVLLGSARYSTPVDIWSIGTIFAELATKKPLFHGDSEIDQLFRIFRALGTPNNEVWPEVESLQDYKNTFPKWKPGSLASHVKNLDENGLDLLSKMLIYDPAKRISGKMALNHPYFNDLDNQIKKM
Chain of CDK1/cyclin B (P14635 whole entry, further chain): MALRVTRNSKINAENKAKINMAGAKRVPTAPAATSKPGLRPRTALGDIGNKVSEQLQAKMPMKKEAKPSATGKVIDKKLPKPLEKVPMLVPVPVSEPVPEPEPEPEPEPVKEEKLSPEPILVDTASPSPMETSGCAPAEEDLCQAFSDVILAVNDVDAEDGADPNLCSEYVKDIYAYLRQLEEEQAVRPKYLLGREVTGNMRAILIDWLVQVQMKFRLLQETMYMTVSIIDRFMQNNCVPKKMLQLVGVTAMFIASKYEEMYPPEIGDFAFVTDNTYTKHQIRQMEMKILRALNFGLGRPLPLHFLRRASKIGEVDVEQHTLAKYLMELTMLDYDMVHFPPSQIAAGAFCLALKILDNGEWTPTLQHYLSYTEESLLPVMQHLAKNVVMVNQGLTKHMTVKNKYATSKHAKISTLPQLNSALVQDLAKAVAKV

AKT3 (PKB γ) = AKT3 (PKB γ) (Homo sapiens, UniProt Q9Y243); experiment: Kinase selectivity for OMS14; type: biochemical
Chain of AKT3 (PKB γ) (Q9Y243 whole entry): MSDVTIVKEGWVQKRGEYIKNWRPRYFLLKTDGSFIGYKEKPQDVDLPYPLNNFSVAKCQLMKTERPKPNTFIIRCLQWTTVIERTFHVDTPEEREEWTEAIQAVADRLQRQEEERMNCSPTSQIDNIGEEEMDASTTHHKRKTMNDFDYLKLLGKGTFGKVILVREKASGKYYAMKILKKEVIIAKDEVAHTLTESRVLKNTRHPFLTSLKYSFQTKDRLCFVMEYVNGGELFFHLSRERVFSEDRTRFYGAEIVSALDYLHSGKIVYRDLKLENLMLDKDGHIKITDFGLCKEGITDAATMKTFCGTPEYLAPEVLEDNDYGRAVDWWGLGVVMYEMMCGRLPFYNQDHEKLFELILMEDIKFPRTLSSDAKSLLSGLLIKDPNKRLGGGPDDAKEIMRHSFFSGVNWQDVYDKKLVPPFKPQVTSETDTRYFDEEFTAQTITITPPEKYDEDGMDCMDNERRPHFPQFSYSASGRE

MCF-7 cancer cell line = experiment: MTT assay; type: cell-based; conditions: Homo sapiens, MCF7, 72 h
Method in brief: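 A549 in DMEM and MCF-7 in RPMI, each with 10% heat-inactivated FBS, 1% penicillin/streptomycin and 2 mmol/L glutamine at 37 °C, 5% CO2. Seeded at 2000 (A549) or 10,000 (MCF-7) cells/well and attached 24 h. Then 72 h with test compound at varying concentrations. MTT (5 mg/mL stock) added for 4 h at 37 °C, formazan dissolved in DMSO, absorbance read at 450/540 nm. Triplicates in three separate experiments.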

PDK1 Direct = biological target: T1, PDK1 Direct (Homo sapiens, UniProt O15530); experiment: Kinase selectivity for OMS14; type: biochemical
T1 sequence (O15530 1-556): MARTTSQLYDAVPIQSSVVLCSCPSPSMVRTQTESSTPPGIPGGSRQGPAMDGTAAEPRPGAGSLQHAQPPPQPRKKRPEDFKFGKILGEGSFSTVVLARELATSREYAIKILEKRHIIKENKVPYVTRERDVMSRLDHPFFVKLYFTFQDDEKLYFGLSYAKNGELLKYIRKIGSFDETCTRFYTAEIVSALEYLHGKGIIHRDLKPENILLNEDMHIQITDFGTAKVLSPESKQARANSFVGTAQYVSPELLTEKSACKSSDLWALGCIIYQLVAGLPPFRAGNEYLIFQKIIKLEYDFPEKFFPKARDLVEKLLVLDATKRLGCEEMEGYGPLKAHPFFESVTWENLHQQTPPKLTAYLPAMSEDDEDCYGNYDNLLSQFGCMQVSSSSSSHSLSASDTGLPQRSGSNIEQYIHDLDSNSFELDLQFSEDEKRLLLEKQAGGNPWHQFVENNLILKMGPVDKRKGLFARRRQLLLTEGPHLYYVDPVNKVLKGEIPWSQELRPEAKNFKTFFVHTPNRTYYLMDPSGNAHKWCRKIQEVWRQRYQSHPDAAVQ

[1] = biological target: PIK3CA E542 K/PIK3R1 (p110 α E542 K/p85 α) (Homo sapiens, UniProt P42336, E542K); experiment: Kinase selectivity for OMS14; type: biochemical
Chain of PIK3CA E542 K/PIK3R1 (p110 α E542 K/p85 α) (P42336 whole entry E542K): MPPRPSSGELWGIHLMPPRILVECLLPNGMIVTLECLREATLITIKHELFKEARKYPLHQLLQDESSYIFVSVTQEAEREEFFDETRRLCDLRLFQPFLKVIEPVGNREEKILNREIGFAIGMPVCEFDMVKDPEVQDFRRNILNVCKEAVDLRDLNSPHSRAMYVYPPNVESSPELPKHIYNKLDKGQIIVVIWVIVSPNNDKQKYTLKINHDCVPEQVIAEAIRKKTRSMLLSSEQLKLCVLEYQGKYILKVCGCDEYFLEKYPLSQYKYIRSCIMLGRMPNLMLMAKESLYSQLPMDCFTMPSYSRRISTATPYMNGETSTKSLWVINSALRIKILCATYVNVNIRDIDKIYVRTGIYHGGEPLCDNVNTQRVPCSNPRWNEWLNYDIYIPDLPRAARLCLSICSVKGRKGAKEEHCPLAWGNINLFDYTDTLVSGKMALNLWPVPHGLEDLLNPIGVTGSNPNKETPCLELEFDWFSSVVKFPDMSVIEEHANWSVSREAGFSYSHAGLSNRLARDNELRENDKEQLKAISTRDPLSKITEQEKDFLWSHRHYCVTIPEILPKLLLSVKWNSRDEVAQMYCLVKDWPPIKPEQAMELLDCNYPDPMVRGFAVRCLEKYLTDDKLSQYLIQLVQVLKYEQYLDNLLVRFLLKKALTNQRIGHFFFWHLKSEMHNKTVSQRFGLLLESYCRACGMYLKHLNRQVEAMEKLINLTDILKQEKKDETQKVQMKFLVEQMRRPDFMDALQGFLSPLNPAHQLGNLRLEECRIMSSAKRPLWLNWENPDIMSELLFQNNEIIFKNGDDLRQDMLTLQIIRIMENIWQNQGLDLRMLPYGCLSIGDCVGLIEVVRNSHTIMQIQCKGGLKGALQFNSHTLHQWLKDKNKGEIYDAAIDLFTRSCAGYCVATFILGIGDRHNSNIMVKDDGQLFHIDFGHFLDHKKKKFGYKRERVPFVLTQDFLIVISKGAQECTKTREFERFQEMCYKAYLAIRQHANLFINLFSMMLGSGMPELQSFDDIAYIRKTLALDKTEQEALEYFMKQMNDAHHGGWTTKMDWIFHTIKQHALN
Chain of PIK3CA E542 K/PIK3R1 (p110 α E542 K/p85 α) (P27986 whole entry partner): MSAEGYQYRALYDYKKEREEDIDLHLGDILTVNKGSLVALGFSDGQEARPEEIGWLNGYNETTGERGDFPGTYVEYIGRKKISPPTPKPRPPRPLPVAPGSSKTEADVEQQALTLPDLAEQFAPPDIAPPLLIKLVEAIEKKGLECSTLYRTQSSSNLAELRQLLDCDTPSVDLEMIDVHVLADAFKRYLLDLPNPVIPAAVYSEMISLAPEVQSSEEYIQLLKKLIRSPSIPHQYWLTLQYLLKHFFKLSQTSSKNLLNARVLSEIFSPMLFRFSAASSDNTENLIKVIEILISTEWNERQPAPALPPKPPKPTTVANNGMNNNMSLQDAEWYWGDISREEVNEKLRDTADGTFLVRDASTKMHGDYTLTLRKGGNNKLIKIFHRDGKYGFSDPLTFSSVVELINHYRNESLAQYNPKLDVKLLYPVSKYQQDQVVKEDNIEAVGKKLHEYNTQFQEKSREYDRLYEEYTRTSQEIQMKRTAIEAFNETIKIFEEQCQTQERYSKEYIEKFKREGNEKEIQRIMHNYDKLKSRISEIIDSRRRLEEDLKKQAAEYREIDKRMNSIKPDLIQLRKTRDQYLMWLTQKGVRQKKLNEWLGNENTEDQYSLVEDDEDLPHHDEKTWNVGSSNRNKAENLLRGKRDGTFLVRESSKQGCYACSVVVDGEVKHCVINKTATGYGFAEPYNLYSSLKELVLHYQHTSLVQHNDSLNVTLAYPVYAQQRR

AKT1 (PKB α) = AKT1 (PKB α) (Homo sapiens, UniProt P31749); experiment: Kinase selectivity for OMS14; type: biochemical
Chain of AKT1 (PKB α) (P31749 whole entry): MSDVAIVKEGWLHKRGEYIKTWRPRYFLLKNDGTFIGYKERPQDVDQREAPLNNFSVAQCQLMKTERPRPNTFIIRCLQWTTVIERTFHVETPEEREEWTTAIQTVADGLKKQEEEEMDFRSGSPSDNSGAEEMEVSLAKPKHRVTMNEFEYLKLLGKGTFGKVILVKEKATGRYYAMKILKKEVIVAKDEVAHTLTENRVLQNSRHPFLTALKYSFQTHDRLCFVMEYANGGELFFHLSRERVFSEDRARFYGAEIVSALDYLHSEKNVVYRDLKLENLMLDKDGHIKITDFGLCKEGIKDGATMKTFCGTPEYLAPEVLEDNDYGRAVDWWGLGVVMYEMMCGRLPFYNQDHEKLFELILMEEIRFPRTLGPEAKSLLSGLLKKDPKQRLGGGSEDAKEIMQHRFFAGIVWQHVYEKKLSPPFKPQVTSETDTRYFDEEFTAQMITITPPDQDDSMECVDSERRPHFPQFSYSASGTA

[2] = read-out: % of inhibition (mean)
[3] = read-out: % of inhibition, point 1
[4] = read-out: % of inhibition, point 2

O=C(CNc1ccc([N+](=O)[O-])cc1)Nc1nc2ccccc2s1 [OMS5, N-(1,3-benzothiazol-2-yl)-2-(4-nitroanilino)acetamide]
GI50 (SF-268): 1.3 µM | IC50 (SF-268): 3.5 µM | CC50 (SF-268): 51.3 µM | TGI (SF-268): 6.6 µM | GI50 (SK-MEL-5): 1.6 µM | IC50 (SK-MEL-5): 2.9 µM | CC50 (SK-MEL-5): 5.5 µM | TGI (SK-MEL-5): 3 µM | GI50 (MDA-MB-468): 0.4 µM | IC50 (MDA-MB-468): 1.8 µM | CC50 (MDA-MB-468): 5.3 µM | TGI (MDA-MB-468): 1.8 µM | TGI (786-0): 12 µM | GI50 (786-0): 0.5 µM | IC50 (786-0): 0.9 µM | CC50 (786-0): 43.7 µM | TGI (DU-145): 12 µM | GI50 (DU-145): 0.8 µM | IC50 (DU-145): 1.8 µM | CC50 (DU-145): 52.5 µM | GI50 (HL-60(TB)): 0.8 µM | IC50 (HL-60(TB)): 2.5 µM | CC50 (HL-60(TB)): > 100 µM | GI50 (NCI-H522): 0.7 µM | IC50 (NCI-H522): 2.1 µM | CC50 (NCI-H522): 6.3 µM | TGI (NCI-H522): 2.3 µM | GI50 (T-47D): 1 µM | IC50 (T-47D): 4.6 µM | CC50 (T-47D): 74.1 µM | TGI (T-47D): 4.6 µM | TGI (HS 578T): 5.6 µM | GI50 (HS 578T): 1.6 µM | IC50 (HS 578T): 5.9 µM | CC50 (HS 578T): 93.3 µM | GI50 (U251): 0.9 µM | IC50 (U251): 1.7 µM | CC50 (U251): 41.7 µM | TGI (U251): 12 µM | GI50 (SK-MEL-2): 1.3 µM | IC50 (SK-MEL-2): 3 µM | CC50 (SK-MEL-2): 6.3 µM | TGI (SK-MEL-2): 2.8 µM | GI50 (MCF-7): 0.4 µM | IC50 (MCF-7): 0.5 µM | CC50 (MCF-7): 74.1 µM | TGI (MCF-7): 10 µM | zone of inhibition at 100 µg/mL (Escherichia coli): 0 mm | GI50 (IGROV1): 0.8 µM | IC50 (IGROV1): 1.8 µM | CC50 (IGROV1): > 100 µM | TGI (IGROV1): 12 µM

O=C(CN1CCN(CC(=O)Nc2nc3ccccc3s2)CC1)Nc1ccc([N+](=O)[O-])cc1 [OMS14, N-(benzo[d]thiazol-2-yl)-2-(4-(2-((4-nitrophenyl)amino)-2-oxoethyl)piperazin-1-yl)acetamide]
inhibition at 100 µM (CDK1/cyclin B; [2]): 24% | inhibition at 100 µM (CDK1/cyclin B; [3]): 23% | inhibition at 100 µM (CDK1/cyclin B; [4]): 25% | GI50 (SF-268): 2.2 µM | IC50 (SF-268): 4.6 µM | CC50 (SF-268): 43.7 µM | TGI (SF-268): 7.1 µM | inhibition at 100 µM (AKT3 (PKB γ); [2]): 28% | inhibition at 100 µM (AKT3 (PKB γ); [3]): 27% | inhibition at 100 µM (AKT3 (PKB γ); [4]): 29% | GI50 (SK-MEL-5): 1.7 µM | IC50 (SK-MEL-5): 3.2 µM | CC50 (SK-MEL-5): 6.3 µM | TGI (SK-MEL-5): 3.3 µM | IC50 (MCF-7 cancer cell line): 22.1 µM | GI50 (MDA-MB-468): 1.5 µM | IC50 (MDA-MB-468): 3.2 µM | CC50 (MDA-MB-468): 7.1 µM | TGI (MDA-MB-468): 3.2 µM | TGI (786-0): 11.5 µM | GI50 (786-0): 2.1 µM | IC50 (786-0): 3.3 µM | CC50 (786-0): 43.7 µM | inhibition at 100 µM (PDK1 Direct; [2]): -7% | inhibition at 100 µM (PDK1 Direct; [3]): -6% | inhibition at 100 µM (PDK1 Direct; [4]): -8% | TGI (DU-145): 7.9 µM | GI50 (DU-145): 2.2 µM | IC50 (DU-145): 3.5 µM | CC50 (DU-145): 38.9 µM | GI50 (HL-60(TB)): 2.5 µM | IC50 (HL-60(TB)): 4.4 µM | CC50 (HL-60(TB)): 81.3 µM | GI50 (NCI-H522): 1.5 µM | IC50 (NCI-H522): 3 µM | CC50 (NCI-H522): 6.5 µM | TGI (NCI-H522): 3.2 µM | GI50 (T-47D): 2.2 µM | IC50 (T-47D): 5.6 µM | CC50 (T-47D): > 100 µM | TGI (T-47D): 5.8 µM | TGI (HS 578T): 8.5 µM | GI50 (HS 578T): 2.4 µM | IC50 (HS 578T): 8.9 µM | CC50 (HS 578T): > 100 µM | inhibition at 100 µM [1, 2]: 34% | inhibition at 100 µM [1, 3]: 33% | inhibition at 100 µM [1, 4]: 36% | GI50 (U251): 2.6 µM | IC50 (U251): 3.5 µM | CC50 (U251): 50.1 µM | TGI (U251): 11.0 µM | GI50 (SK-MEL-2): 1.8 µM | IC50 (SK-MEL-2): 3.5 µM | CC50 (SK-MEL-2): 6.9 µM | TGI (SK-MEL-2): 3.5 µM | GI50 (MCF-7): 2.8 µM | IC50 (MCF-7): 4.1 µM | CC50 (MCF-7): 61.7 µM | TGI (MCF-7): 7.8 µM | zone of inhibition at 100 µg/mL (Escherichia coli): 0 mm | GI50 (IGROV1): 1.9 µM | IC50 (IGROV1): 3.3 µM | CC50 (IGROV1): 47.9 µM | TGI (IGROV1): 4.6 µM | inhibition at 100 µM (AKT1 (PKB α); [2]): 14% | inhibition at 100 µM (AKT1 (PKB α); [3]): 11% | inhibition at 100 µM (AKT1 (PKB α); [4]): 17%
